Results: ChEMBL document CHEMBL1944538, “Synthetic peptides derived from the sequence of a lasso peptide microcin J25 show antibacterial activity” (Bioorg Med Chem, 2012)
In brackets after ≈: the same amount, converted by molar mass. Activity calls are given as the source filed them. No cut-off for these calls is given here. Positions of bridges follow the written chain, without caps; N, C: chain ends. Residues, ends and D or L forms follow the SMILES beside them.

Experiments:
[1] = Stability of the compound at 200 uM after overnight incubation by spot on lawn method in the presence of chymotrypsin; format: ADME
[2] = Stability of the compound at 150 uM after 30 mins by RP-HPLC analysis in the presence of pepsin; format: ADME; settings: 0.5 h
In short: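 Peptide (150 µM) was incubated at 37 °C with pepsin (4% w/w) in 0.1 N HCl. Aliquots taken at 0 and 30 min were quenched into 0.1 N NaOH/70% methanol and centrifuged. Supernatant was analysed by C18 RP-HPLC (15–50% isopropanol/water, 0.05% TFA, 35 min, UV 220 nm). Fragments were identified by MALDI-TOF.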

[3] = Bactericidal activity against Salmonella newport clinical isolate after 24 hrs; format: functional, Salmonella enterica subsp. enterica serovar Newport; settings: Salmonella enterica
In short: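 For MBC, 10 µL from each clear well of the 24 h, 37 °C LB broth-dilution plate was spread on LB agar and incubated 24 h at 37 °C. MBC was the lowest concentration giving no growth on agar.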

Enterococcus faecalis = assay: Antibacterial activity against Enterococcus faecalis ATCC 19433; format: functional, organism-based
Staphylococcus aureus = assay: Antibacterial activity against Staphylococcus aureus ATCC 6538; format: functional, organism-based
Escherichia coli [4] = assay: Antibacterial activity against Escherichia coli MC4100 up to 250 uM after 24 hrs by liquid growth inhibition assay; format: functional, organism-based
In short: (§1)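 Liquid broth microdilution in LB. Peptide stocks were made in 20% methanol/water (1 or 2.5 mM), then serially doubled in water to final 0.01–100 or 0.5–250 µM. Inoculum was diluted to OD620 0.02–0.05. Plates ran 24 h at 37 °C and were read at OD620. MIC was the lowest concentration giving 100% growth inhibition (0.05 AU). Triplicate wells, three repeat experiments.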

Escherichia coli [5] = assay: Antibacterial activity against Escherichia coli DH5alpha up to 250 uM after 24 hrs by liquid growth inhibition assay; format: functional, organism-based; settings: DH5[alpha]; in short: as §1
[6] = tested on: Salmonella enterica subsp. enterica serovar Choleraesuis; assay: Antibacterial activity against Salmonella choleraesuis ATCC 10708 up to 250 uM after 24 hrs by liquid growth inhibition assay; format: functional
Salmonella paratyphi = assay: Antibacterial activity against Salmonella paratyphi up to 250 uM after 24 hrs by liquid growth inhibition assay; format: functional, organism-based; settings: Salmonella enterica subsp. enterica serovar Paratyphi A
[7] = tested on: Salmonella enterica subsp. enterica serovar Montevideo; assay: Antibacterial activity against Salmonella montevideo 20 up to 250 uM after 24 hrs by liquid growth inhibition assay; format: functional; in short: as §1
[8] = tested on: Salmonella enterica subsp. enterica serovar Heidelberg; assay: Antibacterial activity against Salmonella heidelberg ATCC 8326 up to 250 uM after 24 hrs by liquid growth inhibition assay; format: functional; in short: as §1
Salmonella typhimurium [9] = assay: Antibacterial activity against Salmonella Typhimurium ATCC 13311 up to 250 uM after 24 hrs by liquid growth inhibition assay; format: functional, organism-based; settings: Salmonella enterica subsp. enterica serovar Typhimurium; in short: as §1
Salmonella typhimurium [10] = assay: Antibacterial activity against Salmonella Typhimurium AFLB 25 up to 250 uM after 24 hrs by liquid growth inhibition assay; format: functional, organism-based; settings: Salmonella enterica subsp. enterica serovar Typhimurium; in short: as §1
Salmonella enteritidis [11] = assay: Antibacterial activity against Salmonella enteritidis AFLB 81 up to 250 uM after 24 hrs by liquid growth inhibition assay; format: functional, organism-based; settings: Salmonella enterica subsp. enterica serovar Enteritidis; in short: as §1
Salmonella enteritidis [12] = assay: Antibacterial activity against Salmonella enteritidis AFLB 41 up to 250 uM after 24 hrs by liquid growth inhibition assay; format: functional, organism-based; settings: Salmonella enterica subsp. enterica serovar Enteritidis; in short: as §1
Salmonella enteritidis [13] = assay: Antibacterial activity against Salmonella enteritidis AFLB 11 up to 250 uM after 24 hrs by liquid growth inhibition assay; format: functional, organism-based; settings: Salmonella enterica subsp. enterica serovar Enteritidis; in short: as §1
Salmonella enteritidis [14] = assay: Antibacterial activity against Salmonella enteritidis ATCC 13076 up to 250 uM after 24 hrs by liquid growth inhibition assay; format: functional, organism-based; settings: Salmonella enterica subsp. enterica serovar Enteritidis; in short: as §1
Salmonella enteritidis [15] = assay: Antibacterial activity against Salmonella enteritidis PT8 up to 250 uM after 24 hrs by liquid growth inhibition assay; format: functional, organism-based; settings: Salmonella enterica subsp. enterica serovar Enteritidis; in short: as §1
[16] = Antibacterial activity against Salmonella newport clinical isolate after 24 hrs by liquid growth inhibition assay; format: functional, Salmonella enterica subsp. enterica serovar Newport; settings: Salmonella enterica; in short: as §1
[17] = tested on: Salmonella enterica subsp. enterica serovar Newport; assay: Inhibition of oxygen consumption in Salmonella newport clinical isolate at 30 uM after 35 mins by Gilson Clarke oxygraph analysis; format: functional
In short: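 Cells were held 35 min at 37 °C with peptide at the stated concentration. Respiration rate over the next 5 min was measured polarographically with a Clark electrode oxygraph at 37 °C. Results are percent of a peptide-free control; three independent experiments, mean ± SD.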

[18] = Cytotoxicity against human MDA-MB-435 cells assessed as cell viability at 0.3 to 100 uM after 24 hrs by MTT assay; format: cell-based; settings: read-out: Activity
In short: (§2)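 MTT assay. MDA-MB-435 cells were kept in RPMI 1640 and MCF7 cells in DMEM, both with 10% FBS, penicillin and streptomycin, at 37 °C and 5% CO2. Cells were seeded at 1×10^4/well and grown 24 h. Samples came from 1 mM stocks in 10% DMSO/water, twofold diluted to 0.3125–100 µM, and applied for 24 h. MTT (5 mg/mL) was added for 3.5 h, then DMSO solubilization and A570. Viability is relative to untreated cells; triplicate, mean.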

[19] = Cytotoxicity against human MCF7 cells assessed as cell viability at 0.3 to 100 uM after 24 hrs by MTT assay; format: cell-based; settings: read-out: Activity; in short: as §2
[20] = Thermostability in boiling water after 3 hrs; format: physicochemical; settings: buffer
[21] = tested on: Salmonella enterica subsp. enterica serovar Newport; assay: Antibacterial activity against Salmonella newport clinical isolate up to 250 uM after 24 hrs by liquid growth inhibition assay; format: functional; in short: as §1

SMILES	Activity (Enterococcus faecalis)	Activity (Staphylococcus aureus)	Activity (Escherichia coli [4])	Activity (Escherichia coli [5])	Activity [6]	Activity (Salmonella paratyphi)	Activity [7]	Activity [8]	Activity (Salmonella typhimurium [9])	Activity (Salmonella typhimurium [10])	Activity (Salmonella enteritidis [11])	Activity (Salmonella enteritidis [12])	Activity (Salmonella enteritidis [13])	Activity (Salmonella enteritidis [14])	Activity (Salmonella enteritidis [15])	viability at 24 h, up to 100 µM [18]	viability at 24 h, up to 100 µM [19]	Activity [21]	other results
CC[C@H](C)[C@H](NC(=O)[C@@H]1CCCN1C(=O)[C@@H](NC(=O)CNC(=O)[C@H](CCCNC(=N)N)NC(=O)CNC(=O)[C@@H](NC(=O)[C@H](Cc1ccccc1)NC(=O)[C@H](Cc1ccc(O)cc1)NC(=O)[C@@H]1CSSC[C@H](N)C(=O)NCC(=O)N[C@@H](C)C(=O)NCC(=O)N[C@@H](Cc2ccccc2)C(=O)N[C@@H](Cc2cnc[nH]2)C(=O)N[C@@H](C(C)C)C(=O)N2CCC[C@H]2C(=O)N1)C(C)C)[C@@H](C)O)C(=O)N[C@@H](CO)C(=O)N[C@@H](Cc1ccccc1)C(=O)N[C@@H](Cc1ccc(O)cc1)C(=O)NCC(=O)O (H-CGAGFHVPCYFVGRGTPISFYG-OH; disulfide 1-9)	inactive	inactive	inactive	inactive	inactive	inactive	inactive	inactive	inactive	inactive	inactive	inactive	inactive	inactive	inactive	> 90%	> 90%	–	Stability [1]: Unstable; Stability [2]: Unstable; MBC [3]: 62.5 µM (≈ 146 µg/mL); MIC [16]: 30 µM (≈ 70 µg/mL); inhibition [17]: inactive; Stability [20]: Unstable
CC[C@H](C)[C@@H]1NC(=O)[C@@H]2CCCN2C(=O)CNC(=O)CNC(=O)[C@H](CCCNC(=N)N)NC(=O)CNC(=O)[C@H](C(C)C)NC(=O)[C@H](Cc2ccccc2)NC(=O)[C@H](Cc2ccc(O)cc2)NC(=O)[C@@H]2CSSC[C@H](NC(=O)[C@H](CCC(=O)O)NC1=O)C(=O)NCC(=O)N[C@@H](C)C(=O)NCC(=O)N[C@@H](Cc1cnc[nH]1)C(=O)N[C@@H](C(C)C)C(=O)N1CCC[C@H]1C(=O)N2 (cyclo(AGHVPCYFVGRGGPIECG); disulfide 6-17)	inactive	inactive	inactive	inactive	inactive	inactive	inactive	inactive	inactive	inactive	inactive	inactive	inactive	inactive	inactive	> 90%	> 90%	inactive	–
CC[C@H](C)[C@H](NC(=O)[C@@H]1CCCN1C(=O)CNC(=O)CNC(=O)[C@H](CCCNC(=N)N)NC(=O)CNC(=O)[C@@H](NC(=O)[C@H](Cc1ccccc1)NC(=O)[C@H](Cc1ccc(O)cc1)NC(=O)[C@@H]1CSSC[C@H](N)C(=O)NCC(=O)N[C@@H](C)C(=O)N[C@@H](Cc2ccccc2)C(=O)N[C@@H](Cc2cnc[nH]2)C(=O)N[C@@H](C(C)C)C(=O)N2CCC[C@H]2C(=O)N1)C(C)C)C(=O)N[C@@H](CO)C(=O)N[C@@H](Cc1ccccc1)C(=O)O (H-CGAFHVPCYFVGRGGPISF-OH; disulfide 1-8)	inactive	inactive	inactive	inactive	inactive	inactive	inactive	inactive	inactive	inactive	inactive	inactive	inactive	inactive	inactive	> 90%	> 90%	inactive	–
CC[C@H](C)[C@H](NC(=O)CNC(=O)[C@@H](NC(=O)[C@H](Cc1ccccc1)NC(=O)[C@H](Cc1ccc(O)cc1)NC(=O)[C@@H]1CSSC[C@H](N)C(=O)NCC(=O)N[C@@H](C)C(=O)NCC(=O)N[C@@H](CCCCN)C(=O)N[C@@H](C(C)C)C(=O)N2CCC[C@H]2C(=O)N1)C(C)C)C(=O)NCC(=O)N[C@H](C(=O)N1CCC[C@H]1C(=O)N[C@H](C(=O)N[C@@H](CO)C(=O)N[C@@H](Cc1ccccc1)C(=O)N[C@@H](CCC(=O)O)C(=O)NCC(=O)O)[C@@H](C)CC)[C@@H](C)O (H-CGAGKVPCYFVGIGTPISFEG-OH; disulfide 1-8)	inactive	inactive	inactive	inactive	inactive	inactive	inactive	inactive	inactive	inactive	inactive	inactive	inactive	inactive	inactive	75%	75%	inactive	–
CC[C@H](C)[C@H](NC(=O)CNC(=O)[C@@H](NC(=O)[C@H](Cc1ccccc1)NC(=O)[C@H](Cc1ccc(O)cc1)NC(=O)[C@@H]1CSSC[C@H](N)C(=O)NCC(=O)N[C@@H](C)C(=O)N[C@@H](CCCCN)C(=O)N[C@@H](Cc2cnc[nH]2)C(=O)N[C@@H](C(C)C)C(=O)N2CCC[C@H]2C(=O)N1)C(C)C)C(=O)NCC(=O)N[C@H](C(=O)N1CCC[C@H]1C(=O)N[C@H](C(=O)N[C@@H](CO)C(=O)N[C@@H](Cc1ccccc1)C(=O)N[C@@H](CCC(=O)O)C(=O)O)[C@@H](C)CC)[C@@H](C)O (H-CGAKHVPCYFVGIGTPISFE-OH; disulfide 1-8)	inactive	inactive	inactive	inactive	inactive	inactive	inactive	inactive	inactive	inactive	inactive	inactive	inactive	inactive	inactive	–	75%	inactive	–
